Assay results of several laboratories.

| SMILES | assay | test system | setting | quantity | result |
| --- | --- | --- | --- | --- | --- |
| C=C[C@H]1C[N@@]2CC[C@H]1C[C@@H]2[C@@H](O)c1ccnc2ccccc12 | – | water | – | logP | 2.82 |
| Cc1cc(C)nc(Nc2ncc(C(=O)NCCc3c(C)[nH]c4ccccc34)cn2)c1 | metabolic stability | dog, liver microsomes | 1 µM | microsomal CLint | 72 µL/min/mg |
| O=C(O)c1ccc(OC(=O)N2CCC(CCn3ccc4ccc(F)cc43)CC2)cc1 | HPLC | – | – | chromatographic logP | 3.6 |
| C[C@]12CC[C@H](O)CC1=CC[C@@H]1[C@@H]2CC[C@]2(C)C(n3cnc4ccccc43)=CC[C@@H]12.Cl | – | mouse, plasma | intravenous, 1 mg/kg | half-life | 1.02 h |
| NCC(=O)Nc1ccc(-n2nc(C(F)(F)F)cc2-c2ccc3c(ccc4ccccc43)c2)cc1 | – | mouse, plasma | oral, 80 mg/kg | half-life | 22 h |
| O=C(NCCCCCn1ccc2ccc(F)cc21)Oc1ccc(F)cc1 | HPLC | – | – | chromatographic logP | 4.2 |
| Nc1nc(-c2ccccc2)nc2[nH]nc(Nc3ccc(C(F)(F)F)cc3)c12 | – | mouse, plasma | oral, 100 mg/kg, 6 h | concentration | 0.802 µg/mL |
| N=c1c2c(-c3ccccc3)c(-c3ccccc3)n(Cc3ccccc3)c2ncn1[C@H]1CC[C@H](O)CC1 | – | female minipig, plasma | oral, 2.5 mg/kg, single dose | half-life | 98.4 h |
| O=C(NCCCCCn1ccc2ccc(F)cc21)Oc1ccc(C(=O)O)cc1 | HPLC | – | – | chromatographic logP | 2.8 |
| C[C@H]1COCCN1c1nc(NCc2cccnc2C(F)(F)F)c2cccnc2n1 | metabolic stability | dog, hepatocytes | – | hepatocyte CLint | 10 µL/min/10⁶ cells |
| C[C@]12CC[C@H](n3ccnc3)CC1=CC[C@@H]1[C@@H]2CC[C@]2(C)C(n3cnc4ccccc43)=CC[C@@H]12.Cl.Cl | – | male CD-1 mouse, plasma | intravenous, 1 mg/kg | half-life | 17.5 h |
| O=C(NCCCCCn1ccc2ccc(F)cc21)Oc1cccnc1 | HPLC | – | – | chromatographic logP | 2.6 |
| CN[C@H](CC(C)C)C(=O)N[C@H]1C(=O)N[C@@H](CC(N)=O)C(=O)N[C@H]2C(=O)NC3C(=O)N[C@H](C(=O)N[C@H](C(=O)NCCC[N+](C)(C)C)c4cc(O)cc(O)c4-c4cc3ccc4O)[C@H](O)c3ccc(c(Cl)c3)Oc3cc2cc(c3OC2OC(CO)C(O)[C@H](O)[C@@H]2O[C@H]2CC(C)(NCc3ccc(-c4ccc(Cl)cc4)cc3)[C@H](O)[C@H](C)O2)Oc2ccc(cc2Cl)[C@H]1O (some centres unmarked) | – | mouse, plasma | intravenous, 10 mg/kg | half-life | 7 h |
| N[C@@H](Cc1ccccc1)C(=O)N1C/C(=C\c2ccc(Cl)c(Cl)c2)C(=O)/C(=C/c2ccc(Cl)c(Cl)c2)C1 | – | mouse, plasma | oral, 20 mg/kg | half-life | 2.6 h |
| NC(=O)c1cccc(-c2cccc(OC(=O)NC3CCCCC3)c2)c1 | HPLC | – | – | chromatographic logP | 2 |
| CC(C)[C@H]1C(=O)N[C@@H](CCCN=C(N)N)C(=O)NCC(=O)N[C@@H](CC(=O)O)C(=O)N[C@H](Cc2ccccc2)C(=O)N1C | – | – | – | logP | -2 |
| CC[C@H]1CN2CC[C@H]1C[C@@H]2[C@@H](O)c1ccnc2ccc(OC)cc12 | – | water | – | logP | 3.43 |
